The subject of data set [1] is CHO. The data set can be described thus: Cytotoxicity against CHO cells. In kind it is cell-based. As to conditions: Cricetulus griseus.
Data set [2] addresses Cytochrome P450 2E1 (Homo sapiens, UniProt P05181). The data set can be described thus: Inhibition of CYP2E1 in human liver microsomes assessed as chlorzoxazone 6-hydroxylation after 20 mins by LC-MS/MS analysis. It is filed as ADME. For orientation: Liver microsomes are a subcellular fraction often used to study metabolism.
The target of data set [3] is T1, Cytochrome P450 2B6 (Homo sapiens, UniProt P20813).
T1 sequence (P20813 whole entry): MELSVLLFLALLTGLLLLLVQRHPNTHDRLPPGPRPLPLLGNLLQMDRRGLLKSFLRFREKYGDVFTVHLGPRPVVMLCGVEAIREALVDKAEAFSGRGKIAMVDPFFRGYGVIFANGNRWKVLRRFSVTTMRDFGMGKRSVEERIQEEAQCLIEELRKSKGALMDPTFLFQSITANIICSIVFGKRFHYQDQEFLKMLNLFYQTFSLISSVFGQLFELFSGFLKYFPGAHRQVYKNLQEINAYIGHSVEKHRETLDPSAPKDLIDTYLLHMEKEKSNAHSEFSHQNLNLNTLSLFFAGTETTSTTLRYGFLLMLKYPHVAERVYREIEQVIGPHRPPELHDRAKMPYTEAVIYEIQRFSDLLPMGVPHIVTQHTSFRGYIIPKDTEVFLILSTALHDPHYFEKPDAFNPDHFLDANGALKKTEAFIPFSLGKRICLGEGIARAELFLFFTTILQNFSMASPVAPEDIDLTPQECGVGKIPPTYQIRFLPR
The data set can be described thus: Inhibition of CYP2B6 in human liver microsomes assessed as bupropion hydroxylation after 20 mins by LC-MS/MS analysis. It is filed as ADME.

In data set [4] the target is T2, Cytochrome P450 2A6 (Homo sapiens, UniProt P11509).
T2 sequence (P11509 whole entry): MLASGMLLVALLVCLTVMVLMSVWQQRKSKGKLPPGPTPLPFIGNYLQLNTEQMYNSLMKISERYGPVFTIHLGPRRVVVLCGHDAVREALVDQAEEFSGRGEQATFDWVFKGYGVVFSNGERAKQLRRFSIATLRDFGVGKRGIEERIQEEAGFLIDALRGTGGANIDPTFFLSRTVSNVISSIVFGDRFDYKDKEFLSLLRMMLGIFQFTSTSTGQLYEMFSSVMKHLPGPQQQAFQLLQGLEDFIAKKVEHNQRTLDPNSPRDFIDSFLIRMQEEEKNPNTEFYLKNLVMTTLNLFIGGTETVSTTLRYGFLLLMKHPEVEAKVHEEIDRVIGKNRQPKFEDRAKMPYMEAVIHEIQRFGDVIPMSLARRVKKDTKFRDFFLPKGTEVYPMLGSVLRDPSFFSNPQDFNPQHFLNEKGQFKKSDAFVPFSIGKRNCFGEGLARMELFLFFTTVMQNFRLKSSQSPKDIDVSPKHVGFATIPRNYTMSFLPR
The data set can be described thus: Inhibition of CYP2A6 in human liver microsomes assessed as coumarin 7-hydroxylation after 20 mins by LC-MS/MS analysis. It is filed as ADME.

The target in data set [5] is T3, Cytochrome P450 1A2 (Homo sapiens, UniProt P05177).
T3 sequence (P05177 whole entry): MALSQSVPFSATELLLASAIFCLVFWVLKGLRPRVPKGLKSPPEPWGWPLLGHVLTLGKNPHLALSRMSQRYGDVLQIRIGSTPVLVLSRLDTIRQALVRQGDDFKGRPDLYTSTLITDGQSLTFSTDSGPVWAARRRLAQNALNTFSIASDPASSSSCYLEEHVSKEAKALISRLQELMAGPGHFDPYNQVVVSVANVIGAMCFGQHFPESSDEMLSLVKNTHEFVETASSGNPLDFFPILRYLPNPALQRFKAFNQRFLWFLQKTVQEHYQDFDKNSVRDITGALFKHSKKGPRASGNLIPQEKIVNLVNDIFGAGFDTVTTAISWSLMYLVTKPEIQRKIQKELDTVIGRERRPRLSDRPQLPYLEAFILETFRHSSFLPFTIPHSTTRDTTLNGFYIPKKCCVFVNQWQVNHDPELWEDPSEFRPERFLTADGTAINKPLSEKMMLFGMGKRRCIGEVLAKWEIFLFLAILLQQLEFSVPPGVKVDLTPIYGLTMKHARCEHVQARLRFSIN
The data set can be described thus: Inhibition of CYP1A2 in human liver microsomes assessed as phenacetin O-deethylation after 20 mins by LC-MS/MS analysis. It is filed as ADME.

The target in data set [6] is Cytochrome P450 3A4 (Homo sapiens, UniProt P08684). The data set can be described thus: Inhibition of CYP3A4 in human liver microsomes assessed as midazolam 1'-hydroxylation and testosterone 6beta-hydroxylation after 20 mins by LC-MS/MS analysis. In kind it is ADME.
Cytochrome P450 3A4, sequence (P08684 whole entry): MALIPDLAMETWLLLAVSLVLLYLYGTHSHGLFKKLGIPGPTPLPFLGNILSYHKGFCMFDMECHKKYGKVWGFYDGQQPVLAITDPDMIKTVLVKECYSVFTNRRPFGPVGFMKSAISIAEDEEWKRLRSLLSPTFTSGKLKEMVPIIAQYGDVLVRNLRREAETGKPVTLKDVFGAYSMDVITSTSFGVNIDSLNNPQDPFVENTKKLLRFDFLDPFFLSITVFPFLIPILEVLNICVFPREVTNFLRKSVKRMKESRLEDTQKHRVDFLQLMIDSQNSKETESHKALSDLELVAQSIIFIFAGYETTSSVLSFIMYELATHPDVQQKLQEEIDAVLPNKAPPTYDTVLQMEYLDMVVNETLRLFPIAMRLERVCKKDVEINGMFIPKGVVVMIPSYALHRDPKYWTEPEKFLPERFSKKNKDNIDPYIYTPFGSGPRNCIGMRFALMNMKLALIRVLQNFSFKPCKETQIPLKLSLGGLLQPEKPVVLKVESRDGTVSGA
Data set [7] deals with Cytochrome P450 2C19 (Homo sapiens, UniProt P33261). The data set can be described thus: Inhibition of CYP2C19 in human liver microsomes assessed as S-mephenytoin 4'-hydroxylation after 20 mins by LC-MS/MS analysis. It is filed as ADME.
Cytochrome P450 2C19, sequence (P33261 whole entry): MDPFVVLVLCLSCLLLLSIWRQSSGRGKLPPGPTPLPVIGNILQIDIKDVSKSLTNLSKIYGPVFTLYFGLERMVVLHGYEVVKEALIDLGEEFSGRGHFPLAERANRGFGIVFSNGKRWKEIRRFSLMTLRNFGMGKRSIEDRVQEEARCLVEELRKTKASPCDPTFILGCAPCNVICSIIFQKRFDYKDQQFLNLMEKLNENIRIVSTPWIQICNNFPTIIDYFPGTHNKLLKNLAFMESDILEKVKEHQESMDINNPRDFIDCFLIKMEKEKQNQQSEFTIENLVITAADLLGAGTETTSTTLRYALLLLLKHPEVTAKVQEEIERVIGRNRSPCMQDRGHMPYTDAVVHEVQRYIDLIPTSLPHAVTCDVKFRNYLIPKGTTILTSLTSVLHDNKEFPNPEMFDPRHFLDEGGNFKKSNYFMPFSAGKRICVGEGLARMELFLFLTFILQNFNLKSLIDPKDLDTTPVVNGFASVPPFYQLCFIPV
The target of data set [8] is Cytochrome P450 2D6 (Homo sapiens, UniProt P10635). The data set can be described thus: Inhibition of CYP2D6 in human liver microsomes assessed as bufuralol 1'-hydroxylation after 20 mins by LC-MS/MS analysis. It is filed as ADME.
Cytochrome P450 2D6, sequence (P10635 whole entry): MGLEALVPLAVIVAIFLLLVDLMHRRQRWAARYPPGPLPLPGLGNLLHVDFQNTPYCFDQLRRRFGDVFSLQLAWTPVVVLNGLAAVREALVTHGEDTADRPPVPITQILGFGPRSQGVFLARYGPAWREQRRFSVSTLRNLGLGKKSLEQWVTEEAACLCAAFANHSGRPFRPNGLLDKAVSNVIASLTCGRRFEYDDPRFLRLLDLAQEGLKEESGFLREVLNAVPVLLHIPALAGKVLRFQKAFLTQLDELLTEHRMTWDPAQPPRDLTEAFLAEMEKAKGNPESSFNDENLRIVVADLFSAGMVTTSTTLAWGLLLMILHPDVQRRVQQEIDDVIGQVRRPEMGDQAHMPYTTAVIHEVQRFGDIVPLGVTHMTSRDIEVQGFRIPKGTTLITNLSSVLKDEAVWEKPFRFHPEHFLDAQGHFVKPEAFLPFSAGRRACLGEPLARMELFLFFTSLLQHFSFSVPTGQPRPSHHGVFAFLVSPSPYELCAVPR
In data set [9] the target is Cytochrome P450 2C9 (Homo sapiens, UniProt P11712). The data set can be described thus: Inhibition of CYP2C9 in human liver microsomes assessed as diclofenac 4'-hydroxylation after 20 mins by LC-MS/MS analysis. It is filed as ADME.
Cytochrome P450 2C9, sequence (P11712 whole entry): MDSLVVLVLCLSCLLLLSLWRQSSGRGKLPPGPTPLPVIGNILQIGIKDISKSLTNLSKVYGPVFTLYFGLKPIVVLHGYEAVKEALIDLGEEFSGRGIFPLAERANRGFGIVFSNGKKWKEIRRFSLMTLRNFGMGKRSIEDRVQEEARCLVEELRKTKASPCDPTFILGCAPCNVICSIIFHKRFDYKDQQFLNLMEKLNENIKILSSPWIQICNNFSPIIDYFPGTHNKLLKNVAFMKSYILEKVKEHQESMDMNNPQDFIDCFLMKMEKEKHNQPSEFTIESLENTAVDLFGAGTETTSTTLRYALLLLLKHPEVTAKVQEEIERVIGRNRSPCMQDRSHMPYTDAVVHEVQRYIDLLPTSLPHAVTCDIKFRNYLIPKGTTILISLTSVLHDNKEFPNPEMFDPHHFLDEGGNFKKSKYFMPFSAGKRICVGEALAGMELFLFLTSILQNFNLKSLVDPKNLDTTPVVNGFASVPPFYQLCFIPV
For data set [10], the target named is T4, Cytochrome P450 2C8 (Homo sapiens, UniProt P10632).
T4 sequence (P10632 whole entry): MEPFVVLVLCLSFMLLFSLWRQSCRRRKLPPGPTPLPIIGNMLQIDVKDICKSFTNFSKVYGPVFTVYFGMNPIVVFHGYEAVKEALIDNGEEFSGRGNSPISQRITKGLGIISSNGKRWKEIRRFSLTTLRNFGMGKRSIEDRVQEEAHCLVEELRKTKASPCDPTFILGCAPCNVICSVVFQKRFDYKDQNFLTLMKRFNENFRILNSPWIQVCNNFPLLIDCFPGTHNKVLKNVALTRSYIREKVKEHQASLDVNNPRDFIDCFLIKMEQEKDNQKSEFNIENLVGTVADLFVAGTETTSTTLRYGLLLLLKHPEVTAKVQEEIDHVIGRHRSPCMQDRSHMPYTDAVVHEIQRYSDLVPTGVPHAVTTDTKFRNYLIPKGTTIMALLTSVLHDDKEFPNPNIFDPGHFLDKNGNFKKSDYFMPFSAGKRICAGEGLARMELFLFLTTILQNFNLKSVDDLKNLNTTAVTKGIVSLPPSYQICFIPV
The data set can be described thus: Inhibition of CYP2C8 in human liver microsomes assessed as paclitaxel 6alpha-hydroxylation after 20 mins by LC-MS/MS analysis. In kind it is ADME.

Data set [11] is described as follows: Kinetic solubility of the compound in 0.01 M HCl at pH 2 after 2 hrs by HPLC analysis. It is filed as physicochemical. The note with it: read-out: Kinetic_solubility.
The nature of data set [12]: Kinetic solubility of the compound in phosphate buffered saline at pH 7.4 after 2 hrs by HPLC analysis. As to conditions: read-out: Kinetic_solubility. It is filed as physicochemical.
The subject of data set [13] is Plasmodium falciparum. The data set can be described thus: Resistance index, ratio of IC50 for chloroquine-resistant Plasmodium falciparum K1 to IC50 for chloroquine-sensitive Plasmodium falciparum 3D7. In kind it is functional.
In data set [14] the test system is Plasmodium falciparum. The data set can be described thus: Antiplasmodial activity against chloroquine-resistant Plasmodium falciparum W2 after 24 hrs by [3H]hypoxanthine incorporation assay. It is filed as functional, organism-based. The essentials:
(§1)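 Antiplasmodial testing was done at the Swiss Tropical and Public Health Institute. Chloroquine, the reference drug, was tested as its diphosphate salt.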

In data set [15] the test system is Plasmodium falciparum. The data set can be described thus: Antiplasmodial activity against chloroquine-resistant Plasmodium falciparum K1 after 24 hrs by [3H]hypoxanthine incorporation assay. It is filed as functional, organism-based. The essentials: as §1
Data set [16] concerns Plasmodium falciparum. The data set can be described thus: Antiplasmodial activity against chloroquine-sensitive Plasmodium falciparum 3D7 after 24 hrs by [3H]hypoxanthine incorporation assay. It is filed as functional, organism-based. The essentials: as §1

Experimental findings from ChEMBL document CHEMBL3098028, “Synthesis and in vitro and in vivo pharmacological evaluation of new 4-aminoquinoline-based compounds” (ACS Med Chem Lett, 2013) are described below.

The structures appear in SMILES notation. ≈ marks a conversion by molar mass, not a printed value. Some results are limits rather than exact numbers.

Cytochrome P450 2E1, sequence (P05181 whole entry): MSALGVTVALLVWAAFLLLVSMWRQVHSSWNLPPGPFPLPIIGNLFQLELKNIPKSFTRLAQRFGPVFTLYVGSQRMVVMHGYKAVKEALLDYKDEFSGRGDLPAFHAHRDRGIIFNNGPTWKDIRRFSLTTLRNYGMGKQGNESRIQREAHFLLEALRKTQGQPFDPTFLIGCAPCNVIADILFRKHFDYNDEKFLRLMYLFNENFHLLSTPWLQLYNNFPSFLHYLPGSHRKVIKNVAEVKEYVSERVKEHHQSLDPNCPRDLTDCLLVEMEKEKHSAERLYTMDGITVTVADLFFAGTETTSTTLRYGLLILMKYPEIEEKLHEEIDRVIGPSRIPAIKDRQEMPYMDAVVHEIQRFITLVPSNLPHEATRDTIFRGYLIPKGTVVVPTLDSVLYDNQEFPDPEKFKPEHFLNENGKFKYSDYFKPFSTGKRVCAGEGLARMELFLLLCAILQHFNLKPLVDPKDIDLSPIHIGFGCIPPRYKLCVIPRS

Usually IC50 stands for the concentration at which inhibition is half-maximal. As for `Cc1ccc(C(NCCNc2ccnc3cc(Cl)ccc23)c2nnnn2C(C)(C)C)cc1` (stereo unspecified), the IC50 was 185 µM in [1]; above 20 µM in [2]; above 20 µM in [3]; above 20 µM in [4]; above 20 µM in [5]; 0.17 µM in data set [6]. Moreover, the IC50 is above 20 µM in [7]; 9.88 µM in [8]; 10.3 µM in data set [9]; 3.98 µM in data set [10]; 0.0311 µM in data set [14]; 0.002 µM in [15]. Further, the IC50 in data set [16] was determined as 0.001 µM. Besides, the solubility kinetic at 2 h worked out at 127 µM (≈ 57.1 µg/mL) in [11] and 39.6 µM (≈ 17.8 µg/mL) in [12]. Further, the “Ratio IC50” value in data set [13] is listed as 2.
